Test results taken from ChEMBL document CHEMBL5154634, “A Modular Synthetic Route Involving N-Aryl-2-nitrosoaniline Intermediates Leads to a New Series of 3-Substituted Halogenated Phenazine Antibacterial Agents” (J Med Chem, 2021).
pIC50: −log10 of the molar value. ≈ marks a conversion by molar mass, not a printed value. Calls of active or inactive are those of the source. The calls are words filed in the database; no cut-off is given here.

Assays:
[1] = Binding affinity to Fe2+ assessed as compound-Fe2+ complex formation by UV-vis spectroscopy
Staphylococcus aureus [2] = assay: Antibacterial activity against methicillin-resistant Staphylococcus aureus clinical isolate 2 assessed as bacterial growth inhibition; assay type: functional
J774 = assay: Cytotoxicity against mouse J774 cells assessed as reduction in cell viability […] by Alamar blue assay; assay type: toxicity, cell-based
Enterococcus faecium = assay: Antibacterial activity against vancomycin-resistant Enterococcus faecium ATCC 700221 assessed as bacterial growth inhibition incubated for 16 hrs by broth microdilution susceptibility test; assay type: functional
Method in brief: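 CLSI broth microdilution with 11 twofold dilutions (0.05–50 μM). Medium was LB for the staphylococci and BHI for VRE 700221. About 10^5 cells per well from a log-phase culture. […] DMSO vehicle up to 0.5% v/v. At least three independent experiments.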

Staphylococcus aureus [3] = assay: Antibacterial activity against methicillin-resistant Staphylococcus aureus 156 assessed as bacterial growth inhibition; assay type: functional
[4] = test system: Mycobacterium tuberculosis; assay: Antibacterial activity against Mycobacterium tuberculosis CDC1551 assessed as bacterial growth inhibition incubated for 5 days by luminescence based analysis; assay type: functional; details: CDC1551, 120 h, time 5 day
Method in brief: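 Bioluminescent Mtb-lux CDC1551 reporter grown in Middlebrook 7H9 with 0.05% Tween 80, 10% OADC and kanamycin to OD600 0.4–0.8, then diluted to OD600 0.02. Added to twofold drug dilutions (0.003–200 μM). Incubated 5 days at 37 °C, 5% CO2. Luminescence read against 1% DMSO and 10 μM rifampicin controls to give % growth inhibition. MIC taken from a modified Gompertz fit.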

Staphylococcus aureus [5] = assay: Induction of iron starvation in methicillin-resistant Staphylococcus aureus BAA-1707 biofilms assessed as upregulation of sfaA gene expression at 1 uM incubated for 4 hrs by RT-qPCR analysis; assay type: functional
Method in brief: (§1)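 MRSA BAA-1707 grown in TSB with 0.5% glucose to OD600 ~0.8–1.0, then biofilms formed 20 h at 37 °C statically in gelatin-coated 24-well plates. Biofilms treated 4 h at 37 °C with compound (1 μM or 1/10 MBEC) or DMSO vehicle. RNA extracted; only RIN ≥7 samples used. One-step SYBR RT-qPCR; ΔCT normalised to ptaA. Three independent experiments.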

Staphylococcus aureus [6] = assay: Antibiofilm activity against methicillin-resistant Staphylococcus aureus BAA-1707 biofilms assessed as biofilm eradication incubated for 24 hrs followed by incubation for 24 hrs in fresh medium by Calgary biofilm device assay; assay type: functional
Method in brief: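 Calgary biofilm device. Mid-log culture diluted 1000-fold in TSB with 0.5% glucose; biofilms grown on pegs 24 h at 37 °C. Pegs washed and challenged with twofold compound dilutions for 24 h at 37 °C, then moved to fresh medium for 24 h. MBEC is the lowest concentration leaving wells non-turbid. At least three independent experiments.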

[7] = test system: Staphylococcus epidermidis; assay: Antibiofilm activity against methicillin-resistant Staphylococcus epidermidis ATCC 35984 biofilms assessed as reduction of viable biofilm cells at 3.13 uM measured by CBD assay; assay type: functional
Staphylococcus aureus [8] = assay: Induction of iron starvation in methicillin-resistant Staphylococcus aureus BAA-1707 biofilms assessed as upregulation of isdB gene expression at 1 uM incubated for 4 hrs by RT-qPCR analysis; assay type: functional; method in brief: as §1
Staphylococcus aureus [9] = assay: Induction of iron starvation in methicillin-resistant Staphylococcus aureus BAA-1707 biofilms assessed as upregulation of MW0695 gene expression at 1 uM incubated for 4 hrs by RT-qPCR analysis; assay type: functional; method in brief: as §1
[10] = test system: Staphylococcus epidermidis; assay: Bactericidal activity against methicillin-resistant Staphylococcus epidermidis ATCC 35984 planktonic cells assessed as planktonic eradication incubated for 24 hrs followed by incubation for overnight in fresh medium by Calgary biofilm device assay; assay type: functional
Method in brief: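 Calgary biofilm device. Biofilms grown 24 h at 37 °C in TSB with 0.5% glucose, then challenged 24 h with twofold compound dilutions. 20 μL of challenge medium transferred into fresh TSB with 0.5% glucose and incubated overnight at 37 °C. MBC is the concentration with no visible turbidity. At least three independent experiments.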

With `Cc1cccc2nc3c(O)c(Br)c(Cl)c(Br)c3nc12` the Activity [1] was “Active”, the MIC (Staphylococcus aureus [2]) was 0.06 µM (≈ 0.0241 µg/mL) and the pIC50 (J774) was less than 3.70. For the same molecule, the MIC (Enterococcus faecium) was 0.1 µM (≈ 0.0402 µg/mL), the MIC (Staphylococcus aureus [3]) was 0.06 µM (≈ 0.0241 µg/mL) and the MIC [4] was 1.59 µM (≈ 0.64 µg/mL). The Activity (Staphylococcus aureus [5]) was “Active”, the MBEC (Staphylococcus aureus [6]) was 1.56 µM and the Activity [7] was 5 log10CFU. For the same molecule, the Activity (Staphylococcus aureus [8]) was “Active”, the Activity (Staphylococcus aureus [9]) was “Active” and the MBC [10] was 0.78 µM (≈ 0.314 µg/mL).
